In ChEMBL document CHEMBL4368909, “Identification of Dihydrofuro[3,4- d]pyrimidine Derivatives as Novel HIV-1 Non-Nucleoside Reverse Transcriptase Inhibitors with Promising Antiviral Activities and Desirable Physicochemical Properties” (J Med Chem, 2019):
Values after ≈ are worked out from the molar mass of the structure shown.

Key:
TZM = test: Cytotoxicity against human TZM-bl cells after 4 days by XTT assay; format: cell-based; details: 96 h
[1] = Aqueous solubility of the compound at pH at 2 by HPLC analysis; format: physicochemical; details: buffer, pH 2
Procedure, shortened: (§1)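 Aqueous solubility read by HPLC in buffer at pH 2.0, 7.0 or 7.4.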

[2] = Aqueous solubility of the compound at pH at 7 by HPLC analysis; format: physicochemical; details: buffer, pH 7; procedure, shortened: as §1
[3] = Aqueous solubility of the compound in FASSIF by HPLC analysis; format: physicochemical; details: simulated gi fluid
Procedure, shortened: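 Solubility read by HPLC in fasted state simulated intestinal fluid (FaSSIF).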

[4] = Aqueous solubility of the compound at pH at 7.4 by HPLC analysis; format: physicochemical; details: buffer, pH 7.4; procedure, shortened: as §1
[5] = system: Human immunodeficiency virus 1; test: Antiviral activity against HIV1 NL4-3 infected in human TZM-bl cells after 2 days by luciferase-bright glo assay; format: functional, organism-based; details: Human immunodeficiency virus 1, NL4-3, TZM-bl, 48 h
[6] = Selectivity ratio of CC50 for human TZM-bl cells to EC50 for HIV1 NL4-3 infected in human TZM-bl cells; format: toxicity, cell-based; details: read-out: Ratio CC50/EC50
Procedure, shortened: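 The selectivity index is CC50/EC50 in TZM-bl cells against NL4-3. […] The highest concentration tested was 125 ng/mL.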

[7] = Selectivity ratio of CC50 for human MT4 cells to EC50 for HIV1 RES056 infected in human MT4 cells; format: toxicity, cell-based; details: read-out: Ratio CC50/EC50
[8] = Selectivity ratio of CC50 for human MT4 cells to EC50 for HIV1 3B infected in human MT4 cells; format: toxicity, cell-based; details: read-out: Ratio CC50/EC50
[9] = target: Human immunodeficiency virus type 1 reverse transcriptase (Human immunodeficiency virus 1, UniProt Q72547); test: Inhibition of recombinant HIV1 reverse transcriptase using (DIG)-dUTP and biotin-labeled dNTPs as substrate after 1 hr by ELISA
MT4 = test: Cytotoxicity against human MT4 cells after 5 days by MTT assay; format: cell-based; details: mt4, 120 h
[10] = system: Human immunodeficiency virus 1; test: Antiviral activity against wild type HIV1 3B infected in human MT4 cells assessed as reduction in virus-induced cytopathic effect after 5 days by MTT assay; format: functional, organism-based; details: Human immunodeficiency virus 1, 3B, MT4, 120 h
[11] = system: Human immunodeficiency virus 2; test: Antiviral activity against HIV2 ROD infected in human MT4 cells assessed as reduction in virus-induced cytopathic effect after 5 days by MTT assay; details: Human immunodeficiency virus 2, ISOLATE ROD, MT4, 120 h
[12] = system: Human immunodeficiency virus 1; test: Antiviral activity against HIV1 RES056 infected in human MT4 cells assessed as reduction in virus-induced cytopathic effect after 5 days by MTT assay; format: functional, organism-based; details: Human immunodeficiency virus 1, RES056, MT4, 120 h
[13] = system: Human immunodeficiency virus 1; test: Resistance factor, ratio of EC50 for HIV1 harboring reverse transcriptase L100I mutant to EC50 for wild type HIV1; format: functional
Procedure, shortened: (§2)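 The resistance factor is the EC50 against the mutant strain divided by the EC50 against wild-type HIV-1. Both were measured in MT-4 cells by MTT read-out of protection from virus-induced cytopathicity.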

[14] = Selectivity ratio of CC50 for human MT4 cells to EC50 for HIV1 harboring reverse transcriptase Y188L mutant infected in human MT4 cells; format: toxicity, cell-based; details: read-out: Ratio CC50/EC50
[15] = Selectivity ratio of CC50 for human MT4 cells to EC50 for HIV1 harboring reverse transcriptase K103N mutant infected in human MT4 cells; format: toxicity, cell-based; details: read-out: Ratio CC50/EC50
[16] = Selectivity ratio of CC50 for human MT4 cells to EC50 for HIV1 harboring reverse transcriptase F227L/V106A double mutant infected in human MT4 cells; format: toxicity, cell-based; details: read-out: Ratio CC50/EC50
[17] = system: Human immunodeficiency virus 1; test: Resistance factor, ratio of EC50 for HIV1 harboring reverse transcriptase Y188L mutant to EC50 for wild type HIV1; format: functional; procedure, shortened: as §2
[18] = system: Human immunodeficiency virus 1; test: Antiviral activity against HIV1 harboring reverse transcriptase K103N mutant infected in human MT4 cells assessed as reduction in virus-induced cytopathic effect after 5 days by MTT assay; format: functional, organism-based; details: Human immunodeficiency virus 1, MT4, 120 h
[19] = system: Human immunodeficiency virus 1; test: Resistance factor, ratio of EC50 for HIV1 harboring reverse transcriptase K103N mutant to EC50 for wild type HIV1; format: functional; procedure, shortened: as §2
[20] = system: Human immunodeficiency virus 1; test: Antiviral activity against HIV1 harboring reverse transcriptase Y188L mutant infected in human MT4 cells assessed as reduction in virus-induced cytopathic effect after 5 days by MTT assay; format: functional, organism-based; details: Human immunodeficiency virus 1, MT4, 120 h
[21] = system: Human immunodeficiency virus 1; test: Antiviral activity against HIV1 harboring reverse transcriptase E138K mutant infected in human MT4 cells assessed as reduction in virus-induced cytopathic effect after 5 days by MTT assay; format: functional, organism-based; details: Human immunodeficiency virus 1, MT4, 120 h
[22] = Selectivity ratio of CC50 for human MT4 cells to EC50 for HIV1 harboring reverse transcriptase Y181C mutant infected in human MT4 cells; format: toxicity, cell-based; details: read-out: Ratio CC50/EC50
[23] = system: Human immunodeficiency virus 1; test: Antiviral activity against HIV1 harboring reverse transcriptase Y181C mutant infected in human MT4 cells assessed as reduction in virus-induced cytopathic effect after 5 days by MTT assay; format: functional, organism-based; details: Human immunodeficiency virus 1, MT4, 120 h
[24] = system: Human immunodeficiency virus 1; test: Resistance factor, ratio of EC50 for HIV1 harboring reverse transcriptase E138K mutant to EC50 for wild type HIV1; format: functional; procedure, shortened: as §2
[25] = Selectivity ratio of CC50 for human MT4 cells to EC50 for HIV1 harboring reverse transcriptase E138K mutant infected in human MT4 cells; format: toxicity, cell-based; details: read-out: Ratio CC50/EC50
[26] = system: Human immunodeficiency virus 1; test: Antiviral activity against HIV1 harboring reverse transcriptase L100I mutant infected in human MT4 cells assessed as reduction in virus-induced cytopathic effect after 5 days by MTT assay; format: functional, organism-based; details: Human immunodeficiency virus 1, MT4, 120 h
[27] = system: Human immunodeficiency virus 1; test: Antiviral activity against HIV1 harboring reverse transcriptase F227L/V106A double mutant infected in human MT4 cells assessed as reduction in virus-induced cytopathic effect after 5 days by MTT assay; format: functional, organism-based; details: Human immunodeficiency virus 1, MT4, 120 h
[28] = system: Human immunodeficiency virus 1; test: Resistance factor, ratio of EC50 for HIV1 harboring reverse transcriptase F227L/V106A double mutant to EC50 for wild type HIV1; format: functional; procedure, shortened: as §2
[29] = Selectivity ratio of CC50 for human MT4 cells to EC50 for HIV1 harboring reverse transcriptase L100I mutant infected in human MT4 cells; format: toxicity, cell-based; details: read-out: Ratio CC50/EC50
[30] = system: Human immunodeficiency virus 1; test: Resistance factor, ratio of EC50 for HIV1 harboring reverse transcriptase Y181C mutant to EC50 for wild type HIV1; format: functional; procedure, shortened: as §2

Compound `Cc1cc(C#N)cc(C)c1Oc1nc(NC2CCN(Cc3ccc(S(N)(=O)=O)cc3)CC2)nc2ccsc12` has a CC50 (TZM) of over 227 nM, a solubility [1] of 190 µg/mL (≈ 346 µM) and a solubility [2] of 0.05 µg/mL (≈ 0.0911 µM). For the same compound, the solubility [3] was 1.24 µg/mL (≈ 2.26 µM), the solubility [4] was under 1 µg/mL and the EC50 [5] was 1.16 nM. The selectivity ratio [6] was 196.
In the case of `Cc1cc(C#N)cc(C)c1Oc1nc(NC2CCN(Cc3cccc(C(N)=O)c3)CC2)nc2c1CCC2`, the selectivity ratio [7] is reported as 9, the selectivity ratio [8] is reported as 124000 and the IC50 [9] is reported as 241 nM. For the same compound, the CC50 (MT4) was 205000 nM, the EC50 [10] was 2 nM and the EC50 [11] was over 205000 nM. For the same compound, the EC50 [12] was 26800 nM.
In the case of `Cc1cc(C#N)cc(C)c1Oc1nc(NC2CCN(Cc3ccc([N+](=O)[O-])cc3)CC2)nc2c1CCC2`, the selectivity ratio [7] is reported as 9, the selectivity ratio [8] is reported as 599 and the IC50 [9] is reported as 241 nM. It also gave a CC50 (MT4) of 8730 nM, an EC50 [10] of 14.5 nM and an EC50 [11] of over 8730 nM. It also gave an EC50 [12] of 941 nM.
Work on `Cc1cc(C#N)cc(C)c1Oc1nc(NC2CCN(Cc3ccncc3)CC2)nc2c1CCCC2` yielded a selectivity ratio [7] of 440, a selectivity ratio [8] of 8750 and an IC50 [9] of 72 nM. The CC50 (MT4) was 75800 nM, the EC50 [10] was 8.6 nM and the EC50 [11] was 21700 nM. It also gave an EC50 [12] of 172 nM.
`Cc1cc(C#N)cc(C)c1Oc1nc(NC2CCN(Cc3ccc(S(C)(=O)=O)cc3)CC2)nc2c1CCC2` gave a selectivity ratio [7] of 40, a selectivity ratio [8] of 1500 and an IC50 [9] of 157 nM. It also gave a CC50 (MT4) of 7450 nM, an EC50 [10] of 4.9 nM and an EC50 [11] of 41800 nM. For the same compound, the EC50 [12] was 187 nM.
With `Cc1cc(C#N)cc(C)c1Oc1nc(NC2CCN(Cc3ccc(S(N)(=O)=O)cc3)CC2)nc2c1SCC2` the “Ratio EC50” value [13] was 1.2, the selectivity ratio [7] was 692 and the solubility [1] was 192 µg/mL (≈ 349 µM). The selectivity ratio [14] was 1640, the solubility [2] was 8.26 µg/mL (≈ 15 µM) and the selectivity ratio [8] was 4580. It also gave a selectivity ratio [15] of 2840, a solubility [3] of 10 µg/mL (≈ 18.2 µM) and an IC50 [9] of 74 nM. For the same compound, the selectivity ratio [16] was 1220, the CC50 (MT4) was 19900 nM and the “Ratio EC50” value [17] was 2.2. The EC50 [18] was 5.9 nM, the solubility [4] was 2.54 µg/mL (≈ 4.61 µM) and the EC50 [10] was 4.3 nM. The “Ratio EC50” value [19] was 1.3, the EC50 [11] was 6550 nM and the EC50 [20] was 10.1 nM. For the same compound, the EC50 [21] was 12.8 nM, the selectivity ratio [22] was 2070 and the EC50 [23] was 8 nM. For the same compound, the “Ratio EC50” value [24] was 2.7, the selectivity ratio [25] was 1300 and the EC50 [26] was 5.8 nM. For the same compound, the EC50 [12] was 28.8 nM, the EC50 [27] was 13.7 nM and the “Ratio EC50” value [28] was 2.9. The selectivity ratio [29] was 2880 and the “Ratio EC50” value [30] was 1.7.
Work on `Cc1cc(C#N)cc(C)c1Oc1nc(NC2CCN(Cc3ccc([N+](=O)[O-])cc3)CC2)nc2c1SCC2` yielded a selectivity ratio [7] of 12, a selectivity ratio [8] of 770 and an IC50 [9] of 175 nM. For the same compound, the CC50 (MT4) was 6180 nM, the EC50 [10] was 8 nM and the EC50 [11] was over 6180 nM. The EC50 [12] was 495 nM.
With `Cc1cc(C#N)cc(C)c1Oc1nc(NC2CCN(Cc3ccc(S(N)(=O)=O)cc3)CC2)nc2c1SCCC2` the “Ratio EC50” value [13] was 4.7, the CC50 (MT4) was at least 148000 nM and the “Ratio EC50” value [17] was 3. The EC50 [18] was 5.2 nM, the EC50 [10] was 2.7 nM and the “Ratio EC50” value [19] was 1.9. It also gave an EC50 [11] of over 148000 nM, an EC50 [20] of 8 nM and an EC50 [21] of 8.5 nM. For the same compound, the EC50 [23] was 10.4 nM, the “Ratio EC50” value [24] was 3.1 and the EC50 [26] was 12.9 nM. The EC50 [12] was 40.6 nM, the EC50 [27] was 22.3 nM and the “Ratio EC50” value [28] was 8.3. For the same compound, the “Ratio EC50” value [30] was 3.8.
